One block for each molecule: values may come before it. Calls of active or inactive are those of the source. No cut-off for these calls is given here. Square brackets hold non-standard residues; d marks the D form. Peptide text beside a SMILES is read from it. Sar = CNCC(=O)O
Columns and labels:
[1] = target: T1, Solute carrier family 15 member 1 (Homo sapiens) (UniProt P46059); assay: Inhibition of [3H]GlySar uptake at human PepT1 in Caco-2 cells; format: cell-based
T1 sequence (whole entry): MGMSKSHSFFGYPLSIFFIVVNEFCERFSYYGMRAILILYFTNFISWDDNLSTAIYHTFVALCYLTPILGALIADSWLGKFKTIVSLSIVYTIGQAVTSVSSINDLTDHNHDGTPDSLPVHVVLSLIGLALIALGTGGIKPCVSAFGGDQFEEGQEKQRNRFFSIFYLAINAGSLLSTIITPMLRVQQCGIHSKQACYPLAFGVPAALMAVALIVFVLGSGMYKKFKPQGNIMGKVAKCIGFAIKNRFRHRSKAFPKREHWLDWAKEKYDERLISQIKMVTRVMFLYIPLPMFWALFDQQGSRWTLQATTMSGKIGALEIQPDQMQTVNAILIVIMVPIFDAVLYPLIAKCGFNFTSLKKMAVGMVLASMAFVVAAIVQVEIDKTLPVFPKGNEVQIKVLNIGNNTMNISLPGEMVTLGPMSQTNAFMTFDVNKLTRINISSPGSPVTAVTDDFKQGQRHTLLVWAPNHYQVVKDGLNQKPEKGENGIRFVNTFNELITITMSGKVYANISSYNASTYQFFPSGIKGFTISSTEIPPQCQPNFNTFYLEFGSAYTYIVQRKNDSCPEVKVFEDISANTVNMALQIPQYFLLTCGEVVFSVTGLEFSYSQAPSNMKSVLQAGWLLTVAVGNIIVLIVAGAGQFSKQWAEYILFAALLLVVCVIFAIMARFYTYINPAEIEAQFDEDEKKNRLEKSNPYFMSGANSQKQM
Outline: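 Uptake into differentiated Caco-2 monolayers under apical pH 6.0/basolateral pH 7.4 HBSS. 5 min incubation with 1 µCi/mL [3H]GlySar (250 nM), with or without 4 mM test compound in the apical donor chamber. Stopped by removing solution and three ice-cold HBSS washes. Monolayer radioactivity counted relative to control; SD, n = 3, significance at p < 0.05.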

[2] = Apparent permeability from apical to basolateral side of human Caco-2 cells in presence of 5 mM GlySar; format: ADME, cell-based; details: Caco-2, with GlySar 5 mM
[3] = Apparent permeability from basolateral to apical side of human Caco-2 cells; format: ADME, cell-based
Outline: (§1)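 Caco-2 monolayers (passage 94-100) on polycarbonate inserts, differentiated 24 ± 1 days. Transport in HBSS with pH gradient: apical pH 6.0 (10 mM MES), basolateral pH 7.4 (25 mM HEPES), 0.5% DMSO final. Samples taken at intervals, replaced with HBSS + 0.5% DMSO. Papp = dQ/dt × 1/(A × c0), from steady-state flux; n = 3-4.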

[4] = Apparent permeability from apical to basolateral side of human Caco-2 cells; format: ADME, cell-based; outline: as §1
[5] = Apparent permeability from apical to basolateral side of human Caco-2 cells at pH 7.4 after 180 mins; format: ADME, cell-based; details: Caco-2, pH 7.4
Outline: (§2)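 Caco-2 monolayers (passage 94-100, differentiated 24 ± 1 days on inserts). Transport in HBSS at pH 7.4 on both sides, 0.5% DMSO final, over 180 min. Run with and without P-gp inhibitor GF120918 at 2 µM. Samples taken at intervals. Papp from steady-state flux divided by filter area and initial donor concentration.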

[6] = Apparent permeability from basolateral to apical side of human Caco-2 cells at pH 7.4 after 180 mins; format: ADME, cell-based; details: Caco-2, pH 7.4; outline: as §2
[7] = Apparent permeability across human Caco-2 cells; format: ADME, cell-based
Outline: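 Caco-2 monolayers (passage 94-100) on 0.4 µm polycarbonate inserts, seeded 4.4 × 10^5 cells per cm2, differentiated 24 ± 1 days. Transport in HBSS with 0.5% DMSO, apical pH 6.0 (10 mM MES), basolateral pH 7.4 (25 mM HEPES); P-gp runs at pH 7.4. Both directions sampled over time. Papp = dQ/dt × 1/(A × c0); n = 3-4.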

Papp A→B at 3 h [5]: 0.021 ×10⁻⁶ cm/s
Activity [1]: Active
Papp A→B [2]: 0.028 ×10⁻⁶ cm/s
Papp B→A [3]: 0.097 ×10⁻⁶ cm/s
Papp A→B [4]: 0.033 ×10⁻⁶ cm/s
Papp B→A at 3 h [6]: 0.115 ×10⁻⁶ cm/s
Compound: CCC[C@@H](C[C@H](C)NC(=O)[C@H](C)C[C@@H](NC(=O)[C@@H](Cc1ccccc1)C[C@@H](C)N)C(C)C)C(=O)O

Activity [1]: Active
Papp A→B [2]: 0.291 ×10⁻⁶ cm/s
Papp B→A [3]: 0.129 ×10⁻⁶ cm/s
Papp A→B [4]: 0.613 ×10⁻⁶ cm/s
Compound: CC(C)C[C@@H](CC(=O)O)NC(=O)C[C@H](C)N

Activity [1]: inactive
Papp A→B [2]: 0.026 ×10⁻⁶ cm/s
Papp B→A [3]: 0.094 ×10⁻⁶ cm/s
Papp A→B [4]: 0.034 ×10⁻⁶ cm/s
Compound: CC(C)C[C@H](CCNC(=O)[C@H](C)CCNC(=O)[C@@H](CCN)C(C)C)C(=O)O

Activity [1]: Active
Papp A→B [2]: 0.045 ×10⁻⁶ cm/s
Papp B→A [3]: 0.075 ×10⁻⁶ cm/s
Papp A→B [4]: 0.072 ×10⁻⁶ cm/s
Compound: NCCCC[C@H](N)CC(=O)N[C@H](CC(=O)O)Cc1ccccc1

Activity [1]: Active
Papp A→B [2]: 0.031 ×10⁻⁶ cm/s
Papp B→A [3]: 0.071 ×10⁻⁶ cm/s
Papp A→B [4]: 0.037 ×10⁻⁶ cm/s
Compound: NCCCC[C@@H](CC(=O)N[C@H](CC(=O)O)Cc1ccccc1)NC(=O)C[C@@H](N)CO

The next lines start with the molecule.

Compound: CC(C)C[C@@H](CC(=O)O)NC(=O)[C@@H](C)CN
Activity [1]: Active
Papp A→B [2]: 0.055 ×10⁻⁶ cm/s
Papp B→A [3]: 0.084 ×10⁻⁶ cm/s
Papp A→B [4]: 0.095 ×10⁻⁶ cm/s

Compound: CC(C)C[C@@H](CNC(=O)[C@@H](C)CNC(=O)[C@H](CN)C(C)C)C(=O)O
Activity [1]: Active
Papp A→B [2]: 0.023 ×10⁻⁶ cm/s
Papp B→A [3]: 0.071 ×10⁻⁶ cm/s
Papp A→B [4]: 0.024 ×10⁻⁶ cm/s

Compound: C[C@H](N)CC(=O)N[C@@H](CCCCN)CC(=O)O
Papp A→B at 3 h [5]: 0.044 ×10⁻⁶ cm/s
Activity [1]: Active
Papp B→A [3]: 0.078 ×10⁻⁶ cm/s
Papp A→B [4]: 0.037 ×10⁻⁶ cm/s
Papp B→A at 3 h [6]: 0.051 ×10⁻⁶ cm/s

Compound: CC(C)[C@H](N)CC(=S)N[C@@H](C)CC(=O)O
Activity [1]: Active
Papp A→B [2]: 0.393 ×10⁻⁶ cm/s
Papp B→A [3]: 0.124 ×10⁻⁶ cm/s
Papp A→B [4]: 0.754 ×10⁻⁶ cm/s

Compound: C[C@H](N)CC(=O)N[C@@H](CCCCN)CC(=O)N[C@H](CC(=O)O)Cc1ccccc1
Activity [1]: Active
Papp A→B [2]: 0.039 ×10⁻⁶ cm/s
Papp B→A [3]: 0.061 ×10⁻⁶ cm/s
Papp A→B [4]: 0.049 ×10⁻⁶ cm/s

Compound: CN(CC(=O)O)C(=O)CN [GLYCYLSARCOSINE] (H-Gly-[Sar]-OH)
Papp [7]: 11 ×10⁻⁶ cm/s

Compound: C[C@@H](CC(=O)O)NC(=O)C[C@H](C)NC(=O)C[C@@H](N)CO
Activity [1]: inactive
Papp A→B [2]: 0.043 ×10⁻⁶ cm/s
Papp A→B [4]: 0.044 ×10⁻⁶ cm/s
